Assay outcomes deposited in PubChem by Broad Institute.
PGC1a acetyl inh = inhibitors of PGC1a acetylation signal, primary screen, cell-based, U2OS, AlphaScreen, inhibitor mode; actives 0.17% (n = 350,000); AlphaScreen anti-acetyl-lysine; with virally co-expressed GCN5 acetyltransferase; inhibition, % at 15.6 µM;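 active means every replicate shows inhibition of at least 40%; inconclusive means mean inhibition at least 40% but some replicate below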;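 further: 0% = neutral control wells and 100% = positive control wells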
PglD DTNB = C. jejuni PglD acetyltransferase inhibitors, primary screen, biochemical, DTNB colorimetric, single point | inhibition, % at 12.5 µM | UDP-N-acetylbacillosamine N-acetyltransferase PglD (Campylobacter jejuni) | purified PglD enzyme, DTNB colorimetric CoA detection | AID 602405, 2012 | actives 0.098% (n = 360,000); in the data active means inhibition above about 16%, passing the limit was not always enough; inconclusive means no clear call, values can overlap the other calls
FN deposit inh = inhibitors of fibronectin matrix deposition, primary screen, AH1F cells, Alexa488-fibronectin fluorescence, plate reader. AH1F fibroblasts, overnight. inhibition, % at 12.6 µM. actives 0.086% (n = 350,000). AID 743247, 2014;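 active means mean inhibition across replicates of 30% or more, regardless of how many single replicates reach that level; inconclusive means mean under 30% yet at least half of replicates reach 30%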;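 further: positive control wells lacked labelled fibronectin entirely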
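material = AH1F fibroblast monolayer depositing Alexa488-labelled fibronectin into matrix | amount = 10000 AH1F cells/well | buffer or medium = DMEM plus 2% serum, read in PBS | incubation = 1 h cell adhesion before compound, then overnight fibronectin incubation | detection = fluorescence at 485 nm excitation, 525 nm emission | evaluation = percent inhibition as loss of matrix-bound fibronectin fluorescence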
DENV2 CPE rescue = inhibitors of DENV2 cytopathic effect, primary screen, cell-based, plate reader, single concentration; DENV2-infected cells, cytopathic effect rescue; CPE inhibition, % at 9.99 µM; actives 1.7% (n = 350,000); AID 651640, 2012; in the data active means CPE inhibition above about 20%, passing the limit was not always enough; inconclusive means no clear call, values can overlap the other calls; tested in BHK-21 cells;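 further: 0% = median of neutral control wells and 100% = median of positive control wells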
Ecoli rRNA inh = reduced GFP signal of wild-type E. coli, primary screen, bacterial rRNA inhibitor project, GFP/RFP fluorescence, OD600, single point | E. coli WT GFP vs humanized-ribosome RFP mutants, 24 h; active compounds read low; DMSO median 0, no signal -100 | GFP signal change (wild-type ribosome), % (no concentration beside the values) | actives 1.6% (n = 350,000);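 active means significant combined selectivity score with lowered wild-type GFP, culture density cut under 30%, mutant RFP and density less affected; inactive means any of these conditions unmet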
HIV Env fusion = inhibitors of HIV-1 Env-driven cell-cell fusion, primary screen, HeLa-JRFL effector, CEM21 target cells, luciferase; inhibition, % at 12.3 µM; actives 1.1% (n = 360,000);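 active means mean replicate inhibition score of at least 50 and every replicate individually at or above 50; inconclusive means only one of the two criteria met; inactive means mean below 50 and not all replicates reaching 50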;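 further: 0% = plate neutral controls and 100% = maraviroc near 300 nM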
An asterisk follows results filed as active; ? = inconclusive; . = not tested or not shown; [ ] = remark or other dose. Sampled rows, rich in hits. Any-hit rate of the full collection: about 3.5%.

SMILES	PGC1a acetyl inh	PglD DTNB	FN deposit inh	DENV2 CPE rescue	Ecoli rRNA inh	HIV Env fusion
Cc1ccc(N(CC(O)Cn2nc(C)cc2C)S(=O)(=O)c2ccc3ccccc3c2)cc1 (stereo not drawn)	.	.	2	5	-31*	-28
CCc1c(C(=O)Nc2cc(C(=O)OC)ccc2C)csc1C	-6	-3	-4	88*	5	2
C[C@@H]1CN([C@@H](C)CO)S(=O)(=O)c2ccc(-c3ccccc3)cc2O[C@H]1CN(C)Cc1cccc(F)c1	19	2	9	-7	6	52[16.7 µM]
COc1ccc(C#Cc2ccc([C@@H]3[C@H]4CN(C(=O)Nc5cccc(F)c5)CCCCN4[C@H]3CO)cc2)cc1	-12	-8	.	-23	4	.
COc1ccc(CN2CC(=O)N3[C@H]4c5ccc(OC)cc5OC[C@@H]4[C@H](c4ccccc4)[C@]3(C)C2=O)cc1	.	6	-2	6	7	32
CCCNC(=O)c1cc2c(c(-c3cccc(-c4ccncc4)c3)n1)[C@H](CCO)N(S(=O)(=O)CC)C2	-3	.	11	-1	-3	.
C[C@@H]1CN([C@H](C)CO)C(=O)c2c(c3ccccc3n2C)-c2ccccc2CO[C@@H]1CN(C)Cc1cccc2c1OCCCO2	-12	.	2	28*	1	.
COCC(=O)Nc1ccc2c(c1)C(=O)N(C)[C@H]1CC[C@@H](CC(=O)NC3CCCC3)O[C@H]1CO2	-9	-3	-12	4	0	45[16.7 µM]
COc1ccc(Cl)cc1NC(=O)c1cc(-c2ccccc2O)n[nH]1	.	.	1	.	.	-2
C[C@H]1CN([C@@H](C)CO)S(=O)(=O)c2ccc(-c3ccncc3)cc2O[C@@H]1CN(C)C(=O)c1ccc2c(c1)OCO2	12	1	.	26*	-7	-18[16.7 µM]
COc1ccccc1N(CN1C(=O)c2ccccc2C1=O)C(=O)c1cccc(C)c1	.	.	2	6	-30*	15
C[C@]1(C(=O)NCCCNc2ncc(C(F)(F)F)cc2Cl)C=C[C@@H](Cc2ccccc2)N1C(=O)c1ccccc1	5	4	.	.	.	.
CO[C@H]1CN(C)C(=O)c2ccc(NS(=O)(=O)c3ccc(-c4ccccc4)cc3)cc2OC[C@@H](C)NC[C@@H]1C	-6	.	6	29*	-1	.
Clc1nccc(N2CCN(c3ccccc3Cl)CC2)n1	10	-6	2	18	-25*	3
O=C(CSc1nc2c(oc3ccccc32)c(=O)n1CC1CCCO1)NCc1ccccc1 (stereo not drawn)	-1	2	8	72*	9	13
N#C[C@H]1[C@H](c2ccc(-c3ccccc3F)cc2)[C@@H](CO)N1C(=O)Cc1ccccc1	-9	-2	-17	-11	-30	-31[16.7 µM]
Nc1nc(=O)n(C2OC(CO)C(O)C2O)cc1F (stereo not drawn)	6	1	.	-11	5	62*
C[C@H](CO)N1C[C@H](C)[C@H](CN(C)Cc2ccc(C(F)(F)F)cc2)Oc2c(NC(=O)c3ccncc3)cccc2C1=O	10	0	10	3	-2	1[16.7 µM]
Cc1cc(C(=O)Nc2ccc(Cl)cc2)c(C)n1-c1ccccc1	3	2	3	-5	-40*	-160
COc1ccccc1CCNC(=O)CSc1nc(-c2ccco2)cc(C(F)(F)F)n1	9	.	-18	-8	18	59*
Fc1cccc(-c2ccc(C3[C@@H]4CN(Cc5cccnc5)C[C@H]3N4)cc2)c1 (stereo partly drawn)	-37	.	8	2	-2	.
Cc1ccc(S(=O)(=O)Nc2ccc3c(c2)CC(=O)N([C@H](C)CO)C[C@H](C)[C@@H](CN(C)C(=O)Nc2cccc4ccccc24)O3)cc1	-11	-4	.	96*	1	-7[16.7 µM]
Cc1cc2c(sc3ccccc32)c(C)n1	-15	-1	-2	-2	-24*	37
COCC#Cc1cnc2c(c1)C(=O)N([C@@H](C)CO)C[C@H](C)[C@@H](CN(C)S(=O)(=O)c1cn(C)cn1)O2	4	.	10	8	0	.
C[C@H]1CCCCO[C@H](CN(C)C)[C@@H](C)CN([C@@H](C)CO)C(=O)c2cc(NC(=O)C3CCCCC3)ccc2O1	11	.	.	.	3	-7[16.7 µM]
SMILES	PGC1a acetyl inh	PglD DTNB	FN deposit inh	DENV2 CPE rescue	Ecoli rRNA inh	HIV Env fusion
C[C@@H]1CN([C@@H](C)CO)C(=O)c2cc(NC(=O)c3ccncc3)ccc2O[C@@H](C)CCCCO[C@H]1CN(C)C(=O)Nc1ccc(C(F)(F)F)cc1	14	-3	20	5	-3	-4[16.7 µM]
C[C@@H]1CN([C@@H](C)CO)C(=O)c2cc(NC(=O)C3CCCCC3)ccc2O[C@@H]1CN(C)Cc1ccncc1	.	0	.	7	0	-7[16.7 µM]
COc1ccccc1C(=O)NCCC(=O)N1CCN(C(C)=O)CC1	4	.	-2	50*	9	.
COc1ccc(NC(=O)c2cc(-c3ccc(F)cc3OC(C)C)n[nH]2)cn1	-7	8	1	-8	-9	.
O=C(Nc1ccc(Br)cc1F)C1CCN(c2nnc(-n3cccc3)s2)CC1	.	4	-2	26*	0	28
CCCOc1ccc(C(=O)Nc2ccc(S(=O)(=O)N3C[C@@H]4C[C@@H](C3)c3cccc(=O)n3C4)cc2)cc1	-16	-2	.	31*	1	.
COc1ccc(S(=O)(=O)N(C)C[C@@H]2Oc3c(NC(=O)Nc4ccc(C(F)(F)F)cc4)cccc3C(=O)N([C@@H](C)CO)C[C@H]2C)cc1	4	-3	7	6	2	-47[16.7 µM]
C[C@H](CO)N1C[C@H](C)[C@@H](CN(C)C(=O)c2ccccn2)Oc2ncc(C3=CCCCC3)cc2C1=O	-19	-1	-10	-6	0	2[16.7 µM]
CCCNC(=O)N1C[C@H]2[C@@H](c3ccccc31)[C@@H](CO)N2C(=O)Nc1ccccc1	-1	2	.	0	1	.
